24 molecules from PubChem BioAssay can be followed below.

A word on the viability: it is a read-out of living cells in per cent, often relative to untreated cells. Broadly, the inhibition is the change of the read-out against control, counted positive when it falls.

Experiment [1] is described as follows: OD615 S. cerevisiae growth inhibition, permissive medium, pilot counter-assay, permissive growth control for S. cerevisiae lifespan shortening project (AID 705;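 active means growth inhibition above 25% in both replicates, a cutoff set 3 SD above the mean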). Particulars: OD615, 24 h, at 10 µM, stronger effect = higher value. The gist of the method:
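System: Engineered DeaD yeast | Buffer or medium: SC raffinose/galactose permissive medium | Doses: 10 µM single dose, 0.25% DMSO | Times: 24 h exposure, 30 °C | Measured by: OD615 turbidity read | Read-out: Yeast growth inhibition indicated by reduced 24 h OD615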

The nature of experiment [2]: Restrictive medium S. cerevisiae growth inhibition, OD615, pilot screen of yeast lifespan reduction project, restrictive growth control (AID 706;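 active means growth inhibition above a set limit, 3 SD over mean compound inhibition, in both replicates, cut at about 43% in these data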;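 further: modified DeaD lifespan yeast strain shifted to restrictive glucose medium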). Particulars: OD615, 48 h, at 10 µM, stronger effect = higher value. The gist of the method: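 Assay system: engineered S. cerevisiae DeaD strain; Buffer or medium: CSMM-D glucose medium; Dosing: 10 µM compound, 0.25% DMSO; Times: cell pre-growth 4 h, compound exposure 48 h, 30 °C; Detection: absorbance (optical density) measured at 615 nm.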

Experiment [3] can be described thus: viability gain of MRP-1-high H69AR cells under doxorubicin, pilot screen, MRP-1 activator project, CellTiter-Glo, duplicate (AID 807).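 Further: compound pretreatment 18-22 h then 72 h combined with doxorubicin; 0% = doxorubicin alone and 100% = vehicle without doxorubicin.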 Particulars: H69AR viability with doxorubicin, CellTiter-Glo luminescence; at 10 µM; stronger effect = higher value. Background: Cellular ATP, detected with luciferase, serves as a proxy for viable cell number.
The nature of experiment [4]: growth suppression of beta-catenin knockout HCT116, pilot screen, human colon tumor cells (AID 823;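 active means cell viability at or below a set limit in both duplicate runs, the limit being the all-compound median minus 4 SD, cut at about 23% in these data, passing the limit was not always enough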;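 further: 0% = wells killed by 20 µM Hyamine and 100% = untreated DMSO cell wells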). Particulars: CellTiter-Glo, 60 h, at 10 µM, stronger effect = lower value.
Experiment [5] in a line: growth suppression of PTEN-deleted HCT116, pilot screen, cell-based, HCT116 clonal line, CellTiter-Glo (AID 824;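 active means viability at or below 27.92% in each of two runs, the all-compound median minus 4 SD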;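 further: 0% = 20 µM Hyamine control and 100% = vehicle cell control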). Particulars: 60 h, at 10 µM, stronger effect = lower value.
Experiment [6] can be described thus: inhibitors of the yeast RAM network, pilot screen, dse1pr::URA3 reporter, 5-FOA selection (AID 869;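 active means inhibition over a set limit, the all-compound mean plus 3 SD, in both replicate runs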;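 further: 0% = DMSO wells with no growth and 100% = 10 µM 1-NA-PP1 with full growth; RAM network block rescues cells from 5-FOA so hits raise OD615 growth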). As to conditions: S. cerevisiae dse1pr::URA3 5-FOA growth, OD615, 2 d; at 10 µM; stronger effect = higher value; strain carries analog-sensitive mutant Cbk1 kinase.
A short description of experiment [7]: RAM signaling pathway blockade in yeast – S. cerevisiae, Pdr1DBD-CYC8 efflux-inhibited sensitized strain, primary screen (AID 1298;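 active means RAM network inhibition above 8.4% in each of two replicates, 3 SD over the compound average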;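 further: 0% = DMSO untreated cells without growth and 100% = 10 µM 1-NA-PP1 full growth; higher means more yeast growth rescued from 5-FOA killing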). Particulars: S. cerevisiae cbk1-as DSE1-URA3 strain, 5-FOA growth OD615, 2 d; at 50 µM; stronger effect = higher value.

Unmarked numbers belong to inactive results. Records with an inconclusive call do not appear. Activity calls are given as the source filed them.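 How the source made its calls, unless noted: active means viability increase at or above a cutoff of the median across tested compounds plus 3 SD (cut at about 8.5% in these data, passing the limit was not always enough); inconclusive means some gains above the cutoff, reason not given; inactive means the rest.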

For the molecule `COc1ccc(C(=O)Nc2cc(=O)n(C)c(=O)n2C)cc1OC`, the growth inhibition in experiment [1] was -0.79%; in experiment [2], 6.3%. For the same molecule, the viability increase in experiment [3] is -1.84%. For the same molecule, the viability was 104% in experiment [4] and 94.2% in experiment [5]. In experiment [6], the inhibition is 1.09%. The RAM network inhibition in experiment [7] was -1.14%.
Turning to `Cc1[nH]nc2c1C(c1ccccc1F)NC2=O` (stereo not drawn), the growth inhibition is -0.665% in experiment [1] and -2.84% in experiment [2]. The viability increase in experiment [3] is -1.22%. Further, the values for the viability in experiment [4] and in experiment [5] were 106% and 97.9%, respectively. The inhibition in experiment [6] was 2.04%. For the same molecule, in experiment [7], the RAM network inhibition was -0.67%.
Take `CN(C)c1oc(-c2ccccc2Cl)nc1S(=O)(=O)c1ccccc1`: the growth inhibition was -17.1% in experiment [1] and 0.09% in experiment [2]. Further, in experiment [3], the viability increase is -0.11%. In addition, the viability is 95.5% in experiment [4] and 93.2% in experiment [5]. Further, the inhibition in experiment [6] is 1.2%. The RAM network inhibition in experiment [7] is 17% (active).
In the case of `CC(C)NC(=O)CCCc1ccccc1`, the results for the growth inhibition in experiment [1] and in experiment [2] were -8% and -14.1%, respectively. In addition, the viability increase in experiment [3] was -1.04%. The viability is 92.1% in experiment [4] and 91.1% in experiment [5]. The inhibition in experiment [6] is 1.2%. Also, the RAM network inhibition in experiment [7] was -0.58%.
Consider `CCCc1ccc(Oc2c(-c3ccc(O)c(C)c3O)n[nH]c2C)cc1`, for which the growth inhibition in experiment [1] is 93.6% (active); in experiment [2], 87.5% (active). Moreover, the viability increase in experiment [3] was -2.16%. Also, the viability in experiment [4] was 72.3%; in experiment [5], 74.3%. For the same molecule, the inhibition in experiment [6] is -2.1%. The RAM network inhibition in experiment [7] was -1.26%.
As for `CCc1cccc(OCCCCNCCOC)c1`, the growth inhibition is -2.16% in experiment [1] and -11.6% in experiment [2]. Also, in experiment [3], the viability increase is -0.86%. For the same molecule, the viability in experiment [4] is 89.1%; in experiment [5] it was 99.3%. Further, the inhibition in experiment [6] was 2.08%. The RAM network inhibition in experiment [7] is -0.32%.
In the case of `CC(=O)c1ccc(OCC(O)CN2CCC(C)CC2)cc1` (stereo not drawn), the growth inhibition in experiment [1] was -0.26%; in experiment [2], 9.25%. For the same molecule, in experiment [3], the viability increase was -0.16%. Besides, the viability in experiment [4] and in experiment [5] was 101% throughout. Further, in experiment [6], the inhibition is 0.54%. Further, the RAM network inhibition in experiment [7] was -2.94%.
As to `Cn1cnnc1SCCC(=O)Nc1ccccc1`, the figures for the growth inhibition in experiment [1] and in experiment [2] were 6.46% and 0.795%, respectively. The viability increase in experiment [3] is -1.01%. Also, the viability was 101% in experiment [4] and 99.5% in experiment [5]. Also, in experiment [6], the inhibition is 1.14%. Moreover, the RAM network inhibition in experiment [7] was 2.5%.
As to `CCN1C(=O)CSc2ccc(C(=O)OC)cc21`, the growth inhibition in experiment [1] was -6.5%; in experiment [2], -12.7%. The viability increase in experiment [3] is -1.33%. In addition, the viability in experiment [4] is 95.6%; in experiment [5], 90.3%. For the same molecule, the inhibition in experiment [6] is 1.39%. The RAM network inhibition in experiment [7] was -0.69%.
For `CC1CN(C(c2cccs2)c2sc3ncnn3c2O)CC(C)O1` (stereo not drawn), the growth inhibition in experiment [1] is -15%; in experiment [2], -4.9%. Also, the viability increase in experiment [3] was 0.14%. The viability is 101% in experiment [4] and 97.8% in experiment [5]. The inhibition in experiment [6] is 2.26%. Besides, the RAM network inhibition in experiment [7] is 4.47%.
`Cc1ccc(C)n1-n1c(C)nc2scc(-c3cccs3)c2c1=O`: the growth inhibition in experiment [1] was -13.1%; in experiment [2], 1.95%. Besides, in experiment [3], the viability increase is -3.42%. For the same molecule, the figures for the viability in experiment [4] and in experiment [5] were 72.1% and 71.6%, respectively. In addition, the inhibition in experiment [6] was 0.72%. For the same molecule, the RAM network inhibition in experiment [7] is 2.2%.
For the molecule `C=CCSC1=C(C#N)C(c2ccc(OCC)cc2)CC(=O)N1` (stereo not drawn), the values for the growth inhibition in experiment [1] and in experiment [2] were -11.9% and 15.4%, respectively. Besides, the viability increase in experiment [3] was -1.8%. For the same molecule, the viability in experiment [4] is 94.5%; in experiment [5], 88.2%. The inhibition in experiment [6] was 1.47%. In addition, the RAM network inhibition in experiment [7] is 4.8%.
Regarding `Cc1cccnc1NC(=O)c1c(O)c2ccccc2n(C)c1=O`, the growth inhibition in experiment [1] is 3.49%; in experiment [2] it was 11.4%. Moreover, in experiment [3], the viability increase is -3.77%. Moreover, the results for the viability in experiment [4] and in experiment [5] were 92% and 98%, respectively. Besides, in experiment [6], the inhibition was -0.005%. Moreover, the RAM network inhibition in experiment [7] is -1.38%.
On to `CCOC(=O)Cn1c(CN2CCOCC2)nc2c1c(=O)n(C)c(=O)n2C`, for which the growth inhibition in experiment [1] is -1.92%; in experiment [2], -5.31%. Moreover, the viability increase in experiment [3] is 1.26%. The viability in experiment [4] is 107%; in experiment [5], 103%. The inhibition in experiment [6] is 1.72%. Besides, the RAM network inhibition in experiment [7] is 2.19%.
Consider `CCn1c(SCC(=O)N2CCCC2)nc2c(c1=O)SC(C)C2` (stereo not drawn), for which the growth inhibition was -17.4% in experiment [1] and -27.5% in experiment [2]. For the same molecule, the viability increase in experiment [3] is -4.48%. For the same molecule, the viability in experiment [4] was 101%; in experiment [5] it was 95.6%. Moreover, the inhibition in experiment [6] is 1.73%. Also, the RAM network inhibition in experiment [7] is 3.14%.
In the case of `Cc1cc(C(=O)N2CCN(c3ccccn3)CC2)no1`, the growth inhibition is -1.03% in experiment [1] and 0.795% in experiment [2]. The viability increase in experiment [3] is 0.33%. Moreover, the viability was 109% in experiment [4] and 102% in experiment [5]. For the same molecule, the inhibition in experiment [6] is 1.05%. Further, the RAM network inhibition in experiment [7] was 2.86%.
With `CN(Cc1ccccc1)C(=O)COC(=O)c1ccc2c(c1)OCO2`, the results for the growth inhibition in experiment [1] and in experiment [2] were -6.52% and -18.6%, respectively. Besides, the viability increase in experiment [3] is 0.42%. The viability was 101% in experiment [4] and 104% in experiment [5]. In experiment [6], the inhibition is 0.11%. Besides, the RAM network inhibition in experiment [7] was 0.88%.
Regarding `Cc1ccccc1NC(=O)c1cnn(-c2ccccc2)c1NC(=O)c1ccco1`, the growth inhibition is -12.6% in experiment [1] and -3.13% in experiment [2]. In addition, the viability increase in experiment [3] is -0.49%. Also, the viability in experiment [4] was 103%; in experiment [5], 98.2%. Also, in experiment [6], the inhibition is 0.855%. Moreover, the RAM network inhibition in experiment [7] was 1.65%.
With `N#CCCN1CCN(C(CNS(=O)(=O)c2ccc(Cl)cc2)c2ccccc2)CC1` (stereo not drawn), the growth inhibition is -11.4% in experiment [1] and -16.5% in experiment [2]. Besides, in experiment [3], the viability increase is -1.72%. Moreover, the viability was 95.3% in experiment [4] and 94.8% in experiment [5]. Also, the inhibition in experiment [6] was 1.9%. In addition, the RAM network inhibition in experiment [7] is 6.39%.
For `COc1ccc(S(=O)(=O)N2CCC(C(=O)Nc3cccc(Cl)c3)CC2)cc1OC`, the figures for the growth inhibition in experiment [1] and in experiment [2] were -2.42% and -2.81%, respectively. Moreover, the viability increase in experiment [3] was -3.54%. In addition, the viability was 75.9% in experiment [4] and 78% in experiment [5]. For the same molecule, the inhibition in experiment [6] is 0.63%. For the same molecule, the RAM network inhibition in experiment [7] is 1.52%.
With `COC(=O)c1ccc(NC(=O)CSc2nnc(-c3ccncc3)n2N)cc1`, the growth inhibition is -4.88% in experiment [1] and -14.8% in experiment [2]. In experiment [3], the viability increase was -1.74%. In addition, the viability is 95.7% in experiment [4] and 97.4% in experiment [5]. Also, in experiment [6], the inhibition was 0.805%. In addition, the RAM network inhibition in experiment [7] was 0.26%.
As for `COC(=O)c1ccc(CSc2nc3c(c(=O)n2-c2ccc(Br)cc2)SCC3)o1`, the growth inhibition in experiment [1] is -15.5%; in experiment [2] it was -19.8%. Further, the viability increase in experiment [3] is -3.79%. For the same molecule, the viability in experiment [4] is 80.9%; in experiment [5] it was 76%. Besides, in experiment [6], the inhibition was 1.67%. Besides, the RAM network inhibition in experiment [7] is 7.53%.
For `CCCCCSc1nc2c(c(=O)[nH]c(=O)n2C)n1CCc1ccccc1`, the growth inhibition was -3.08% in experiment [1] and -4.46% in experiment [2]. Besides, the viability increase in experiment [3] was -1.88%. In addition, the results for the viability in experiment [4] and in experiment [5] were 69.6% and 87%, respectively. In addition, the inhibition in experiment [6] is 2.75%. Besides, the RAM network inhibition in experiment [7] was 8.01%.
On to `Cc1cccn2cc(-c3ccc(S(=O)(=O)N4CCOCC4)cc3)nc12`, for which the growth inhibition in experiment [1] was -12.6%; in experiment [2], -19.7%. Besides, in experiment [3], the viability increase was -1.3%. Also, the viability in experiment [4] is 83.5%; in experiment [5] it was 91%. Further, the inhibition in experiment [6] is 1.75%. The RAM network inhibition in experiment [7] was 2.29%.
